Data: publication PMC9335275 (Proceedings of the National Academy of Sciences of the …, 2022)
Read-outs that look alike come from different tables or passages of the source.

Legend:
[1] = molecular target: T1, NPR-B receptor on NIH3T3 cells (Mus musculus, UniProt Q6VVW5); assay: 3T3 cell NPR-B guanylate cyclase assay; format: cell-based
T1 sequence (Q6VVW5 23-1047 limits assumed): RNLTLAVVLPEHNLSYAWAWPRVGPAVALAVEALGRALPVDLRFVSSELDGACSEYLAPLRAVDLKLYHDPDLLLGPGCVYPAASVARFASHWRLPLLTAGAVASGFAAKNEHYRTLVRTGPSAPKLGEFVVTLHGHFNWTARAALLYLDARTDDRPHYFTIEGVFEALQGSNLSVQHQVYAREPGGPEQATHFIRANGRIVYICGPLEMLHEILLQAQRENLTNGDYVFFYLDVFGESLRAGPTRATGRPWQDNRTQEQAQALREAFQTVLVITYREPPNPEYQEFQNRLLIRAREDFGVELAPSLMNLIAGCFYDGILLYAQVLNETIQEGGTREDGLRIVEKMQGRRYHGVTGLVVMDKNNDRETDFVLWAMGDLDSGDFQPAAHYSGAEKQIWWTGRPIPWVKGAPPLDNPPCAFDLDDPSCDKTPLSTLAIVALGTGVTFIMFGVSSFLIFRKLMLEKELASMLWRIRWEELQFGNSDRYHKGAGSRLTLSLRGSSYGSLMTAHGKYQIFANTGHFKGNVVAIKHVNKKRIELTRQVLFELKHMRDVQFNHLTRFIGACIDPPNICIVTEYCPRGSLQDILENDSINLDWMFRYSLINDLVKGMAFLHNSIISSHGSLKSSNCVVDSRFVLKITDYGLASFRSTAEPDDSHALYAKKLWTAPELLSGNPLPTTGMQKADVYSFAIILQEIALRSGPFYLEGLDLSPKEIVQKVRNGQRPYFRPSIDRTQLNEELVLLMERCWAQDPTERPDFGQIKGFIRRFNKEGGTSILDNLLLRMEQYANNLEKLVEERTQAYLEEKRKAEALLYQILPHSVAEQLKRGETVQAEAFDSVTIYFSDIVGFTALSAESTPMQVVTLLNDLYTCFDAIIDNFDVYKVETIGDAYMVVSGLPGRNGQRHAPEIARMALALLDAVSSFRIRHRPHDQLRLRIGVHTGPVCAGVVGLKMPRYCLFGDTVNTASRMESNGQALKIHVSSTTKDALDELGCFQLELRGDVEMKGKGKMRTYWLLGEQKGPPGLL

[2] = In vitro degradation at pH 7.4, 37 °C, HPLC analysis; format: physicochemical
[3] = test system: 3-wk-old FVB/nJ male mice; assay: Growth; format: in vivo, mouse; details: QD 70 nmol/kg SC, 5 wk, n = 6
Method in brief: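 Wild-type male FVB/nJ mice, 3 wk old, groups of 6, were given SC injections once daily of 70 nmol/kg peptide or vehicle for 5 wk. Total body length was nasoanal plus tail length, measured in anesthetized mice positioned with head extended, nose on a horizontal guideline and tail straight. Length change over the period was compared with the vehicle group.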

[4] = Body weight of treated mice; format: in vivo, mouse; details: 3-wk-old FVB/nJ male mice, various regimens
Method in brief: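 Wild-type male FVB/nJ mice, 3 wk old, about 15 g. Groups received one of: vehicle, daily SC 70 nmol/kg peptide, or microsphere-conjugated peptide. Conjugate dosing was weekly, biweekly or a single dose, either as constant nmol per mouse or as µmol/kg by body weight. Body weights of treated and untreated animals were followed over the study.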

[5] = molecular target: T1, NPR-B receptor on NIH3T3 cells; details: read-out: EC50, reported; literature values; cited from earlier work
[6] = literature value; cited from earlier work
[7] = monkeys, 12 nmol/kg; cited from earlier work
[8] = mice, QD 70-nmol/kg dose; cited from earlier work
[9] = test system: mice; details: 70 nmol/kg; cited from earlier work
[10] = test system: monkeys; details: 12 nmol/kg; cited from earlier work
[11] = test system: children with ACH; details: once daily 15 μg/kg SC; cited from earlier work

EC50 [1]: 11 nM
degradation t1/2 ([2]; 100 µM, 10 mM sodium phosphate, 0.13 M NaCl, pH 7.4, 37 °C, HPLC): ~170 h
t1/2 for degradation ([2]; physiological pH and temperature): ≤ 1 wk
SMILES: CC[C@H](C)[C@@H]1NC(=O)[C@H](CCCNC(=N)N)NC(=O)[C@H](CC(=O)O)NC(=O)[C@H](CC(C)C)NC(=O)[C@H](CCCCN)NC(=O)[C@H](CC(C)C)NC(=O)CNC(=O)[C@H](Cc2ccccc2)NC(=O)[C@@H](NC(=O)CNC(=O)[C@H](CCCCN)NC(=O)[C@H](CO)NC(=O)[C@H](CC(C)C)NC(=O)CNC(=O)[C@H](CCCCN)NC(=O)[C@H](CCCCN)NC(=O)[C@H](CC(N)=O)NC(=O)[C@H](C)NC(=O)CNC(=O)[C@H](CCCCN)NC(=O)[C@H](Cc2ccc(O)cc2)NC(=O)[C@H](CCCCN)NC(=O)[C@H](CCCNC(=N)N)NC(=O)[C@H](C)NC(=O)[C@H](CC(N)=O)NC(=O)[C@@H]2CCCN2C(=O)[C@H](Cc2c[nH]cn2)NC(=O)[C@H](CCC(=O)O)NC(=O)[C@H](CCC(N)=O)NC(=O)CNC(=O)[C@@H]2CCCN2)CSSC[C@@H](C(=O)O)NC(=O)CNC(=O)[C@H](CC(C)C)NC(=O)CNC(=O)[C@H](CO)NC(=O)[C@H](CCSC)NC(=O)[C@H](CO)NC(=O)CNC1=O [vosoritide]
growth (TBL) exceeding that of the vehicle control group at study end [3]: 100%
body weights of treated versus untreated mice [4]: no difference
EC50 [5]: 4.9 nM
Cmax [6]: ~5 nM
Cmax [7]: ~10 nM
Cmax [8]: 200 nM
blood pressure and heart rate [9]: acute decreases in blood pressure and increases in heart rate within acceptable limits
systemic BP or HR [10]: no changes in systemic BP or HR
annualized growth velocity [11]: sustained increase in the annualized growth velocity
side effect profile [11]: mild side effect profile
